Most compounds without a hit are left out; they make up all but 1% or so of the library.
p-CIP stab down: p/CIP-EGFP fusion destabilizers, primary screen, fluorescence, F442A cells; Q05BA5; 16 h; decrease of EGFP signal, % at 10 µM; actives 0.01% (n = 290,000); AID 1984, 2009;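 active = EGFP signal decrease of at least 30% at 10 µM or well 3 SD below plate mean, unless failing retest; inactive = the rest, including hits failing retest or dose response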
Target sequence (Q05BA5 1-1403): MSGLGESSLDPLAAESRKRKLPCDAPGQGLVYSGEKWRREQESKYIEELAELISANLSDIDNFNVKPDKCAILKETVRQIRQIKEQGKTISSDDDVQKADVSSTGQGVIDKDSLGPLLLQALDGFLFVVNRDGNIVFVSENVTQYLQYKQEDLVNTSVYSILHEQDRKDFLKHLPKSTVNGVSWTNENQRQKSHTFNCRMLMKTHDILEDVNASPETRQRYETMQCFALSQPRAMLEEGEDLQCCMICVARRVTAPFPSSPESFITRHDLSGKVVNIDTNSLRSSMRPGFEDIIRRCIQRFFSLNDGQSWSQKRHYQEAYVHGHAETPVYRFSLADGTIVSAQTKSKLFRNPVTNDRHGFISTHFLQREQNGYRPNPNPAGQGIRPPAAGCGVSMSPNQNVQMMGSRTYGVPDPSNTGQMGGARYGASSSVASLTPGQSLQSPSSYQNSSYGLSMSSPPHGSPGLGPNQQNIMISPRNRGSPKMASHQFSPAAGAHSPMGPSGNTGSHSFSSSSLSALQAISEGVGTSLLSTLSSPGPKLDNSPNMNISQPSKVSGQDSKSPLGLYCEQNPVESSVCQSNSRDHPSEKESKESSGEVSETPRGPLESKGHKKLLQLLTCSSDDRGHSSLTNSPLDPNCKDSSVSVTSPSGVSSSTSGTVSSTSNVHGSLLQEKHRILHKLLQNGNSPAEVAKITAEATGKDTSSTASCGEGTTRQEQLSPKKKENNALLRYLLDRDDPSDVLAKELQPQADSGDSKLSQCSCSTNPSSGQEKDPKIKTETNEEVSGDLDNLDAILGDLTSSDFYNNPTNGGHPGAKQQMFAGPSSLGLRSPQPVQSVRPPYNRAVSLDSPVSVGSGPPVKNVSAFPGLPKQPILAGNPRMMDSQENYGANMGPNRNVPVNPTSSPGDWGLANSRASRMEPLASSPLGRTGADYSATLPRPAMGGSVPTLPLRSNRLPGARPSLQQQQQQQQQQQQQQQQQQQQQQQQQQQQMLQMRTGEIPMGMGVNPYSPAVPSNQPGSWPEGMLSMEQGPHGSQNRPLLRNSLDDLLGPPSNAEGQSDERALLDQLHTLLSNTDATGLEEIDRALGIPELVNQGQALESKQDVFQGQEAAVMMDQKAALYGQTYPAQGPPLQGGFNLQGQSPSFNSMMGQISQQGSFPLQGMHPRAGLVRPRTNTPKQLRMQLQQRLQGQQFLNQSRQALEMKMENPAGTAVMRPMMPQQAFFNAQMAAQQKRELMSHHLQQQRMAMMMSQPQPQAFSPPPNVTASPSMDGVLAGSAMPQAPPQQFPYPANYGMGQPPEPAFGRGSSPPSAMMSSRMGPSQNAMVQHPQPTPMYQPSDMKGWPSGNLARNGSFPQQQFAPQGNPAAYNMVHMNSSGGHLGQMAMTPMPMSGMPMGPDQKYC
Arrestin-AP2 inh: inhibitors of beta-arrestin/AP2 binding, primary screen, biochemical, GPCR trafficking, flow cytometry. inhibition, % at 10 µM. FITC-arrestin peptide / GST-AP2 beads; AP2 beta2 appendage carries R879A mutation. actives 0.31% (n = 340,000);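 active = inhibition above a set limit, near 3 SD of compounds lacking own fluorescence, cut at about 54% in these data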
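System: GST-AP2 R879A glutathione beads; medium: PBS, Tween 20 0.05%, BSA 0.1%; reagent: fluorescein-tagged arrestin peptide at 50 nM final; schedule: pre-incubation 12 min, peptide binding 1 h, room temperature; detection: flow cytometry, FL1 (488/535 nm); read-out: inhibition as reduced fluorescein signal on beads, percent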
CTSL1 counter: Fasciola hepatica cathepsin L1 inhibitors, primary screen, counter-screen for PFM18AAP inhibitor project, biochemical, QFRET, fluorogenic peptide substrate | recombinant F. hepatica cathepsin L1, Z-Leu-Arg-MCA fluorescence | inhibition, % at 5.96 µM | actives 0.49% (n = 300,000) | AID 1906, 2009;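 active = inhibition above the mean of all tested compounds plus 3 SD, set per screening campaign, cut at about 17% in these data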
Lipid droplet: inhibitors of hepatocyte lipid droplet formation, primary screen, imaging, high-throughput imaging, BODIPY stain; inhibition, % at 6.5 µM; AID 1656, 2009; actives 0.4% (n = 240,000); AML12 mouse hepatocytes, oleate lipid droplets;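 active = lipid droplet intensity inhibited by at least 50%, with more than 500 cells counted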
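Assay system: AML12 mouse liver cells | Compound: 6.5 µM single-point dosing | Schedule: Overnight exposure | Technique: Fluorescence imaging, 20x objective, two fields per well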
Lipid drop inh: hepatocyte lipid droplet accumulation inhibitors, confirmation, imaging, AML12 mouse hepatocytes, single concentration, high-content. shares compounds with Lipid droplet. BODIPY lipid droplet imaging; droplets induced with 100 µM oleic acid. inhibition, % at 5.2 µM. actives 65% (n = 870);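 active = inhibition of lipid droplet metric at least 50%, with more than 300 cells in each of four replicates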
AML12 cytotox: AML12 hepatocyte cytotoxicity, counter-screen for hepatic lipid droplet formation project, imaging, DAPI nuclear morphology imaging | z-score at 5 µM | actives 3% (n = 870) | shares compounds with Lipid droplet | AML12 mouse hepatocytes; hits give high values; cells fed 100 µM oleate overnight; in the data active = z-score above about 6.3;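 also: compound exposure lasted overnight at 37 °C before fixation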
AML12 tox conf: AML12 hepatocyte cytotoxicity, confirmation, cytotoxicity control for hepatic lipid droplet formation project, cell-based, single concentration. shares compounds with Lipid droplet. AML12 mouse hepatocyte viability, ATP luminescence; cells loaded with 100 µM oleic acid. cytotoxicity, % at 50 µM. 530 tested, under 10 active. AID 463219, 2010;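 active = cytotoxicity above 50% in each of four replicates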;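 also: compound exposure lasted overnight at 37 °C before the ATP read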
Hits are given with their value.

CCCCCCn1c(SCC(=O)Nc2cc(C)on2)nc2ccccc2c1=O was read as p-CIP stab down inactive, Arrestin-AP2 inh inactive, CTSL1 counter inactive, Lipid droplet 68, Lipid drop inh 97, AML12 cytotox inactive and AML12 tox conf inactive.
Screening CCOC(=O)c1ccc(Nc2cc(C)nc(C)c2C(=O)OCC)cc1 returned p-CIP stab down inactive, Arrestin-AP2 inh inactive, CTSL1 counter inactive and Lipid droplet inactive.
O=C(CSc1nc(O)cc(=O)[nH]1)N1c2ccccc2Sc2ccccc21 was read as p-CIP stab down inactive, Arrestin-AP2 inh inactive, CTSL1 counter inactive, Lipid droplet 55.9, Lipid drop inh inactive and AML12 cytotox inactive.
`O=C(Cn1nc(-c2cccc(Cl)c2)ccc1=O)Nc1ccc(C(=O)NC2CC2)cc1` gave p-CIP stab down inactive, Arrestin-AP2 inh inactive, CTSL1 counter inactive, Lipid droplet 52, Lipid drop inh 87, AML12 cytotox inactive and AML12 tox conf inactive.
For CN(Cc1ccccc1)C1CC(=O)N(c2ccc(C(=O)O)cc2)C1=O (stereo not drawn) the results were p-CIP stab down inactive, Arrestin-AP2 inh inactive, CTSL1 counter inactive and Lipid droplet inactive.
`CC(=O)Nc1ccc(-c2csc(NC(=O)Cc3ccccc3F)n2)cc1` gave p-CIP stab down inactive, Arrestin-AP2 inh inactive, CTSL1 counter inactive, Lipid droplet 57.7, Lipid drop inh 74.9, AML12 cytotox inactive and AML12 tox conf inactive.
COCCN(CC(=O)NCC1CCCO1)C(=O)CCC(=O)Nc1cc(C)on1 (stereo not drawn) was read as p-CIP stab down inactive, Arrestin-AP2 inh inactive and CTSL1 counter inactive.
Screening Cc1ccc(C2=NC3(CCCCC3)N=C2SCC(=O)Nc2ccc3c(c2)OCCO3)cc1 returned p-CIP stab down inactive, Arrestin-AP2 inh inactive, CTSL1 counter inactive, Lipid droplet 54, Lipid drop inh 70, AML12 cytotox inactive and AML12 tox conf inactive.
For CCOc1ccc(CCNC(=O)CS(=O)Cc2nc(-c3ccc(OC)cc3)oc2C)cc1OCC (stereo not drawn) the results were p-CIP stab down inactive, Arrestin-AP2 inh inactive, CTSL1 counter inactive, Lipid droplet 76, Lipid drop inh 81, AML12 cytotox inactive and AML12 tox conf inactive.
`Cc1c(S(=O)(=O)c2ccccn2)c(N)n(Cc2ccccc2Cl)c1C` gave p-CIP stab down inactive, Arrestin-AP2 inh inactive, CTSL1 counter inactive and Lipid droplet inactive.
For O=C(COc1ccc(Cl)cc1)Nc1ccc2c(c1)C(=O)NC2=O the results were p-CIP stab down inactive, Arrestin-AP2 inh inactive, CTSL1 counter inactive, Lipid droplet 60, Lipid drop inh inactive and AML12 cytotox inactive.
`CCOc1cc(N2CCOCC2)c(OCC)cc1NC(=O)COC(=O)c1cccc2ccccc12` gave p-CIP stab down inactive, Arrestin-AP2 inh inactive, CTSL1 counter 30, Lipid droplet 55, Lipid drop inh 101 and AML12 cytotox inactive.
`COC(=O)c1c(NC(=O)CCNCc2ccco2)sc2c1CCC2` gave p-CIP stab down inactive, Arrestin-AP2 inh inactive, CTSL1 counter inactive and Lipid droplet inactive.
Screening O=C(NCc1ccccc1Cl)C(=O)c1c[nH]c2ccccc12 returned p-CIP stab down inactive, Arrestin-AP2 inh inactive, CTSL1 counter inactive and Lipid droplet inactive.
`CCOc1ccc(CCNC(=O)c2oc3c(c2C)-c2[nH]ncc2CC3)cc1OCC` gave p-CIP stab down inactive, Arrestin-AP2 inh inactive, CTSL1 counter inactive and Lipid droplet inactive.
`CCN(CC)C(=O)CC(c1ccc(OC)cc1)c1c(OC)cc(OC)c2ccc(=O)oc12` (stereo not drawn) gave p-CIP stab down inactive, Arrestin-AP2 inh inactive, CTSL1 counter inactive, Lipid droplet 64, Lipid drop inh inactive and AML12 cytotox inactive.
Screening CC(=O)Nc1ccc(-c2csc(NC(=O)Cc3cccc(F)c3)n2)cc1 returned p-CIP stab down inactive, Arrestin-AP2 inh inactive, CTSL1 counter inactive, Lipid droplet 64.3, Lipid drop inh 100.5, AML12 cytotox inactive and AML12 tox conf inactive.
For CCN(CC)C(=O)[C@H]1C[C@H](CC(=O)NCC23CC4CC(CC(C4)C2)C3)C(=O)N2CCc3c([nH]c4ccc(Cl)cc34)[C@]12C the results were Arrestin-AP2 inh inactive.
`O=C(Cc1ccccc1)NCCS(=O)(=O)N1CCN(c2ccccc2)CC1` gave Arrestin-AP2 inh inactive and CTSL1 counter inactive.
`COc1ccc(/C=C\C(=O)NCc2ccc3[nH]c(C)cc3c2)cc1OC` gave p-CIP stab down inactive, Arrestin-AP2 inh inactive, CTSL1 counter inactive, Lipid droplet 74, Lipid drop inh 96, AML12 cytotox inactive and AML12 tox conf inactive.
`Fc1cccc(Cl)c1/C=N/Nc1ccccn1` gave p-CIP stab down inactive, Arrestin-AP2 inh inactive, CTSL1 counter inactive and Lipid droplet inactive.
Cc1nc(NC(=O)c2ccc(OCC(C)C)cc2)sc1Cc1ccc2c(c1)OCO2 was read as p-CIP stab down inactive, Arrestin-AP2 inh inactive, CTSL1 counter inactive, Lipid droplet 62.7, Lipid drop inh 97.7, AML12 cytotox inactive and AML12 tox conf inactive.
CC1=C(SCc2ccccc2)C(=O)c2ccccc2C1=O was read as Arrestin-AP2 inh inactive.
`CCOC(=O)n1cc(-c2cnc(CNC(=O)C(C)(c3ccccc3)c3ccccc3)o2)c2ccccc21` gave p-CIP stab down inactive, CTSL1 counter inactive, Lipid droplet 58.9, Lipid drop inh 90.5 and AML12 cytotox inactive.
COc1ccc(/C(N)=N/OC(=O)c2ccc(C)c([N+](=O)[O-])c2)cc1 was read as p-CIP stab down inactive, Arrestin-AP2 inh inactive, CTSL1 counter inactive and Lipid droplet inactive.
Screening CCOc1ccc(/C=C/C(=O)OCC(=O)Nc2cccc(S(=O)(=O)N3CCCC3)c2)cc1 returned Arrestin-AP2 inh inactive.
O=[N+]([O-])c1cccc(-c2ccc(/C=N/NC(=S)Nc3cccc(F)c3)o2)c1 was read as p-CIP stab down inactive, Arrestin-AP2 inh inactive, CTSL1 counter inactive and Lipid droplet inactive.

Bioassay records: PubChem, several laboratories
